Publication PMC2233693 (The Journal of General Physiology, 2000)
Numbering of substitutions follows the chain as printed. Read-outs that look alike come from different tables or passages of the source. Values belong to the molecule of their own block, whether it stands above or below them.

Key:
Type in all cases: biochemical
[1] = target: T1, E340N mutant bovine olfactory CNG channel (Bos taurus, UniProt Q03041, E340N)
T1 sequence (Q03041 1-663 E340N): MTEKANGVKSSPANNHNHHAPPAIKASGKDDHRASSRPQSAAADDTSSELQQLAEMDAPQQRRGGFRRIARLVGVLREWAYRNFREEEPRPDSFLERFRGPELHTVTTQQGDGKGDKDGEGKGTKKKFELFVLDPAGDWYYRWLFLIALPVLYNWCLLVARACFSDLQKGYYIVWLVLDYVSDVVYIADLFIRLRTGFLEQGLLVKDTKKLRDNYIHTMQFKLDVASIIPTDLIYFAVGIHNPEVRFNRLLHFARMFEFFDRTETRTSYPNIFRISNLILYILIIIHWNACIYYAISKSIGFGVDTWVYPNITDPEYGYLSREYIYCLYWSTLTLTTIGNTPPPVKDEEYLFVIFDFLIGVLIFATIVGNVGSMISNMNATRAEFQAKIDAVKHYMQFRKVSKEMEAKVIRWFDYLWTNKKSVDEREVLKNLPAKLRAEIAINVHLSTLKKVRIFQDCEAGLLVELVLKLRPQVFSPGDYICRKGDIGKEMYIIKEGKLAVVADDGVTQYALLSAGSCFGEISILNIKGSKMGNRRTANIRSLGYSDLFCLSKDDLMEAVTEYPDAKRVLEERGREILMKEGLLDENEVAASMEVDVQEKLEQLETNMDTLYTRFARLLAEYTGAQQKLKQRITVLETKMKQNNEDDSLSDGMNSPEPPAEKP

[2] = target: T2, wild-type bovine olfactory CNG channel (α3 subunit) (Bos taurus, UniProt Q03041)
T2 sequence (Q03041 1-663): T1 sequence (Q03041 1-663 E340N) with N340E

[3] = target: T3, E340G mutant bovine olfactory CNG channel (Bos taurus, UniProt Q03041, E340G)
T3 sequence (Q03041 1-663 E340G): T1 sequence (Q03041 1-663 E340N) with N340G

[4] = target: T2, wild-type bovine olfactory CNG channel (α3 subunit); test: Divalent cation permeation, outside-out patches in bi-ionic conditions; settings: for reversal potential, V rev: internal Na
Summary of the method: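 Outside-out oocyte patches; the pipette held 1 mM cGMP and 110 mM NaCl. External 110 mM NaCl was replaced by 73.3 mM CaCl2 or MgCl2. From a 0 mV holding potential, 150-ms steps were given from −80 to +80 mV in 20-mV increments. I_Ca/I_Na was taken at −80 mV, and reversal potential under bi-ionic conditions (internal Na+, external divalent); mean ± SD.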

[5] = read-out: K 1/2,cG, −80 mV, single patch, Fig. 1 fit
[6] = −80 mV, single patch, Fig. 1 fit

- effect of external Ca2+ on K 1/2 for cAMP or cGMP ([1]; 1 mM Ca2+ in the patch pipette): did not significantly affect K 1/2
- effect of external Ca2+ on K 1/2 for cAMP or cGMP ([2]; 1 mM Ca2+ in the patch pipette): did not significantly affect K 1/2
- effect of external Ca2+ on K 1/2 for cAMP or cGMP ([3]; 1 mM Ca2+ in the patch pipette): did not significantly affect K 1/2
- reversal potential, V rev ([4]; external Ca2+): 25 ± 6 mV
- I Ca/I Na ([4]; −80 mV, external 73.3 mM CaCl2 vs 110 mM NaCl): 0.049 ± 0.004
SMILES: [Ca+2] [Ca^2+]

- reversal potential, V rev ([4]; external Mg2+): 45 ± 7 mV
SMILES: [Mg+2] [Mg^2+]

- n(−80 mV), Hill coefficient ([1]; cGMP): 2.1 ± 0.3
- I(−80 mV)/I(+80 mV) ([1]; cGMP-gated current): 0.55 ± 0.10
- EC50 ([1]; read-out: K 1/2, cGMP, +80 mV): 5.6 ± 1.8 µM
- EC50 ([1]; read-out: K 1/2, cGMP, −80 mV): 7.6 ± 4 µM
- EC50 [1, 5]: 6.6 µM
- n cG [1, 6]: 2.3
- n(−80 mV), Hill coefficient ([2]; cGMP): 2.7 ± 0.2
- I(−80 mV)/I(+80 mV) ([2]; cGMP-gated current): 1.11 ± 0.03
- EC50 ([2]; read-out: K 1/2, cGMP, +80 mV): 2.6 ± 0.6 µM
- EC50 ([2]; read-out: K 1/2, cGMP, −80 mV): 2.5 ± 0.5 µM
- EC50 [2, 5]: 3.2 µM
- n cG [2, 6]: 2.7
- n(−80 mV), Hill coefficient ([3]; cGMP): 1.8 ± 0.4
- I(−80 mV)/I(+80 mV) ([3]; cGMP-gated current): 0.79 ± 0.09
- EC50 ([3]; read-out: K 1/2, cGMP, +80 mV): 13 ± 1.5 µM
- EC50 ([3]; read-out: K 1/2, cGMP, −80 mV): 15 ± 1.6 µM
- EC50 [3, 5]: 18.5 µM
- n cG [3, 6]: 1.6
SMILES: Nc1nc2c(ncn2[C@@H]2O[C@@H]3COP(=O)(O)O[C@H]3[C@H]2O)c(=O)[nH]1 [cGMP]
